Screening results from PubChem.
NR2E3 ag-1 = NR2E3 (human) agonism; Q9Y5X4; AID 2300; GST-NR2E3/biotin-RetCOR TR-FRET, 1536-well; inhibition of corepressor binding, % at 4.78 µM; 320,000 compounds, 0.12% hits;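 active = percent inhibition above the cutoff of mean plus 3 SD of all tested compounds, set per screening campaign, cut at about 20% in these data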;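 also: 0% = DMSO wells and 100% = biotin wells as full block of FRET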
Target sequence (Q9Y5X4 whole entry, looked up): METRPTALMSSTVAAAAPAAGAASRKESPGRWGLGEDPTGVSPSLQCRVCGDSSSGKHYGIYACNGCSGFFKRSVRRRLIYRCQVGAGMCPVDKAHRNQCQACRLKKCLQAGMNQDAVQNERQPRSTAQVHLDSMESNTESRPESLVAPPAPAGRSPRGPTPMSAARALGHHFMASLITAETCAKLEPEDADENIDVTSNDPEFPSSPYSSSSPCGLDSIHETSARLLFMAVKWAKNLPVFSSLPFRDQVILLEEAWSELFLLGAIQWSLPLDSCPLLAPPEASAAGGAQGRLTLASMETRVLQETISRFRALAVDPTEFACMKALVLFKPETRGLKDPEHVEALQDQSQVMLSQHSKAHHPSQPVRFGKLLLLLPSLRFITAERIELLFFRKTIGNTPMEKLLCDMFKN
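Test system: GST-NR2E3 and biotin-RetCOR proteins | Quantity: 1.35 nM GST-tagged NR2E3 final | Medium: Tris pH 7.5 | Also added: 7 nM biotin-RetCOR | Dosing: Compound at 4.8 µM, single dose | Timing: 5 h at 4 °C | Detection: Time-resolved FRET | Read-out basis: Percent inhibition | Benchmarks: Biotin wells as high control, 0.6% DMSO wells as low control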
NR2E3 ag-2 = activates human NR2E3 receptor. AID 602229. CHO-S Gal4-NCOR/VP16-NR2E3 two-hybrid, luciferase. Q9Y5X4. inhibition of corepressor binding, % at 3.98 µM. 360,000 compounds, 0.35% hits;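 active = inhibition above the mean of all tested compounds plus 3 SD, cut at about 70% in these data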;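 also: 0% = DMSO with NR2E3 transfected cells and 100% = cells lacking NR2E3 construct; higher means lower luciferase signal from less NR2E3 corepressor binding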
NR1D1 modulator = modulates human Rev-erb alpha binding to DNA; Rev-erbα–FITC-DNA binding, fluorescence polarization, 90 min; activity, % at 10 µM; 370,000 compounds, 0.79% hits; AID 1259318;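 active = activity above about 14%, limit read from the data; passing the limit was not always enough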;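 also: 0% = DMSO wells with 35 nM protein and 100% = DMSO wells with 750 nM protein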
PG9 binder = small molecules binding HIV-1 gp120 antibody PG9 | TR-FRET gp120-PG9 antibody binding | inhibition, % at 6.7 µM | 360,000 compounds, 0.43% hits; in the data active = inhibition above about 8.5%
NR2E3 ag confirm-1 = confirmation of human NR2E3 nuclear receptor agonists. 360 compounds, 39% hits. activation (reported as inhibition), % at 3.98 µM. shares compounds with NR2E3 ag-1. cell-free NR2E3 corepressor release, TR-FRET, 5 h. AID 2379; in the data active = activation above about 20%
PPARg-NCOR2 ag = PPARg-NCOR2 interaction agonism, NR2E3 counter-screen; shares compounds with NR2E3 ag-1; TR-FRET PPARg-NCOR2 coregulator interaction, biochemical; inhibition, % at 3.98 µM; 360 compounds, 45% hits; in the data active = inhibition above about 20%;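 also: 0% = DMSO vehicle and 100% = wells without protein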
NR2E3 ag confirm-2 = confirmation of human NR2E3 agonists. shares compounds with NR2E3 ag-2. CHO-S mammalian two-hybrid NR2E3-NCOR, luciferase luminescence. inhibition, % at 3.98 µM. 2,300 compounds, 51% hits. AID 624378;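 active = average inhibition above a cutoff equal to the mean inhibition of all tested compounds plus one SD, cut at about 70% in these data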;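 also: 0% = DMSO in NR2E3 cells and 100% = DMSO in cells lacking NR2E3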
VP16 counter = reduces GAL4-VP16 reporter signal in NR2E3 counterscreen; shares compounds with NR2E3 ag-2; CHO-S GAL4-VP16 luciferase reporter, luminescence; inhibition, % at 3.98 µM; 2,300 compounds, 29% hits; AID 624379;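 active = mean inhibition above a cutoff equal to the average over all tested compounds plus one standard deviation, cut at about 70% in these data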;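 also: luciferase from a UAS reporter driven by GAL4-VP16 transactivation; 0% = DMSO with VP16-transfected cells and 100% = DMSO with cells lacking VP16; higher means less reporter light so more repression of VP16 activity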
PG9 bind confirm = PG9 antibody binding, confirmed. shares compounds with PG9 binder. TR-FRET PG9 antibody binding, biochemical. inhibition, % at 6.7 µM. 1,500 compounds, 90% hits; in the data active = inhibition above about 9%
PGV04 counter = PGV04 control antibody binding, counter-screen; shares compounds with PG9 binder; TR-FRET PGV04 antibody-gp120 binding, biochemical; inhibition, % at 6.7 µM; 1,500 compounds, 95% hits; AID 651604; in the data active = inhibition above about 9.5%
The depositor's hits bear a star; . = not tested or not shown; ! = not active in a repeat. Rows were chosen to be rich in hits. Some 1.4% of all compounds tested hit in one or more screens of this group.

SMILES | NR2E3 ag-1 | NR2E3 ag-2 | NR1D1 modulator | PG9 binder | NR2E3 ag confirm-2 | VP16 counter | others
O=C1CC2OCC=C3CN4CC[C@]56c7ccccc7N1C5[C@H]2[C@H]3CC46 (stereo partly specified) | . | . | -4 | . | . | .
COc1ccc(CC2NCC(O)C2OC(C)=O)cc1 (stereo unspecified) | . | 105* | -7 | 0 | 99* | 99*
CC(=O)OC1C(=O)OCC23CCC4(C)OC4C2OC2CC(OC(=O)C=CC=CC(=O)OCCC1C)C3(C)C21CO1 (stereo unspecified) | . | 102* | 10 | 0 | 99* | 99*
O=C(CN1C(=O)CN=C(c2ccccc2)c2cc(Cl)ccc21)NC1CCCCC1 | . | . | 2 | . | . | .
CCN1C(=O)C(=C2C=C(C)N(Cc3ccco3)C(C)=C2)C(=O)N(CC)C1=S | 25* | -2 | 2 | 20* | . | . | NR2E3 ag confirm-1=14;PPARg-NCOR2 ag=17;PG9 bind confirm=22*;PGV04 counter=27*
Cc1cc(O)c2c(c1)C(=O)C13C(=C2O)C(=O)[C@H]2[C@@H](O)[C@@H]1[C@H]1[C@H](O)[C@@H]3C(=O)C3=C(O)c4c(O)cc(C)cc4C(=O)C312 (stereo partly specified) | 1 | 102* | . | . | . | .
CCOP(=O)(CCP(=O)(OCC)OCC)OCC.C[CH2][Sn]([Cl])([Cl])[CH2]C | . | 91* | -2 | 0 | 100* | -41
CCn1nc(-c2cccs2)nc2c(=O)n(C)c(=O)nc1-2 | . | 106* | . | . | . | .
O=C(O)c1cc2ccccc2n1C1CCN(Cc2ccccc2)CC1 | . | . | -3 | . | . | .
CCOc1cccc(CNCCc2c(C)[nH]c3ccc(OC(F)(F)F)cc23)c1O | 2 | 98* | 5 | -1 | 90* | 71
NC(Cc1cc(O)c(O)cc1O)C(=O)O (stereo unspecified) | 25* | . | . | . | . | . | NR2E3 ag confirm-1=38*;PPARg-NCOR2 ag=2
CC1=CC2OC3CC4OC(=O)C=CC=CC(C(C)O)OCC(O)C(C)CC(=O)OCC2(CC1O)C4(C)C31CO1 (stereo unspecified) | . | 101* | -3 | 1 | 100* | 99*
C[CH2][Hg][S]c1ccccc1C(=O)O | 4 | 93* | -4 | -3 | . | .
COc1ccc(CC(=O)N2CCN(C)CC2)cc1 | 0 | -5 | -5 | 0 | . | .
CN1c2ccc(Br)cc2[C@H]2NCC[C@H]2[C@H]1CO | . | . | -1 | . | . | .
Cc1ccc2nc(-c3ccc(CN4CCC(n5nnc6ccccc65)CC4)cc3)c(-c3ccccc3)nc2c1 | . | . | -3 | 0 | . | .
CCN(CC)c1ccc(/C=C2\C(=O)NC(=S)N(c3ccc(OC)cc3OC)C2=O)o1 | -3 | -19 | . | . | . | .
C#CCN1CC(=O)N(COC(=O)C2C(C=C(C)C)C2(C)C)C1=O (stereo unspecified) | . | . | 12 | . | . | .
CCOP(=O)(OCC)OCC | 0 | -6 | -3 | -1 | . | .
C=C1C(=O)O[C@@H]2C[C@@H](C)[C@@H]3C=CC(=O)[C@@]3(C)[C@@H](O)[C@H]12 | 8 | 100* | 2 | -1 | 99* | 54
CC(C)(C)OC(=O)NCCCCC(N)[P+](=O)O (stereo unspecified) | . | . | -1 | . | . | .
COC(=O)C12OCC34C(CC5C(C)=C(O)C(=O)CC5(C)C3C(O)C1O)OC(=O)C(OC(=O)/C=C(\C)C(C)C)C24 (stereo unspecified) | . | 103* | 6 | -1 | 100* | 100*
CC1=CC2OC3CC4OC(=O)C=CC=CC(=O)OCCC(C)C(O)C(=O)OCC2(CC1O)C4(C)C31CO1 (stereo unspecified) | . | 99* | . | . | 100* | 99*
CC(=O)OC1(C)CC(C)C(=O)C(C(O)CC2CC(=O)NC(=O)C2)C1 (stereo unspecified) | . | 105* | -1 | -1 | 99* | 99*
Cc1ccccc1CCC[C@H](CC1CCCCC1)CN(C)C(=O)Oc1ccccc1 | . | . | 4 | . | . | .
SMILES | NR2E3 ag-1 | NR2E3 ag-2 | NR1D1 modulator | PG9 binder | NR2E3 ag confirm-2 | VP16 counter | others
Cc1cccc(Cc2cnc[nH]2)c1C | . | . | -1 | . | . | .
CCCCn1c(=O)c(C(=O)Nc2ccccc2C)c(O)c2ccccc21 | 3 | -34 | . | . | . | .
CC(O)C1C=CC=CC(=O)OC2CC3OC4C5OC5(C)CCC4(COC(=O)C4OC4(C)C(O)CO1)C2(C)C31CO1 (stereo unspecified) | . | 101* | -8 | 0 | 99* | 97*
CC(=O)OC1C(O)C(C)OC(OC2C(OC(=O)C3CCC4C(C3)OC3(CC(OC(=O)/C=C/c5ccccc5)C(C)CO3)C43CO3)OC(C)C(O)C2OC(C)=O)C1O (stereo unspecified) | . | 103* | 4 | 1 | 99* | 99*
CCC1(OC(=O)CN)C(=O)OCc2c1cc1n(c2=O)Cc2cc3ccccc3nc2-1 (stereo unspecified) | 4 | 93* | . | . | 94* | 56
CC(C)(N)Cc1ccccc1 | . | . | 1 | . | . | .
CCN1/C(=C\C=C\C2=[N+](CC)c3ccccc3C2(C)C)C(C)(C)c2ccccc21 | 7 | 104* | . | . | . | .
C[C@@H]1C[C@@H]([C@H](O)CC2CC(=O)NC(=O)C2)C(=O)[C@@H](C)C1 | 3 | 102* | 1 | 2 | 100* | 95*
N=c1c2c(-c3ccccc3)c(-c3ccccc3)n(Cc3ccccc3)c2ncn1C1CCC(O)CC1 (stereo unspecified) | . | . | 0 | . | . | .
NCCc1cc(O)c(O)cc1O | . | -17 | -28 | 11*! | . | .
